ChEMBL document CHEMBL1921685, “Design and synthesis of triazolopyridazines substituted with methylisoquinolinone as selective c-Met kinase inhibitors” (Bioorg Med Chem Lett, 2011)

How the values were obtained:
[1] = biological target: Hepatocyte growth factor receptor (Homo sapiens, UniProt P08581); test: Inhibition of recombinant c-met by HTRF assay
[2] = test system: NCI-N87; test: Growth inhibition of c-met-independent human NCI-N87 cells after 72 hrs by MTS assay; format: functional; conditions: NCI-N87, 72 h
[3] = biological target: High affinity nerve growth factor receptor (Homo sapiens, UniProt P04629); test: Inhibition of TRKA
Sequence of High affinity nerve growth factor receptor (P04629 whole entry): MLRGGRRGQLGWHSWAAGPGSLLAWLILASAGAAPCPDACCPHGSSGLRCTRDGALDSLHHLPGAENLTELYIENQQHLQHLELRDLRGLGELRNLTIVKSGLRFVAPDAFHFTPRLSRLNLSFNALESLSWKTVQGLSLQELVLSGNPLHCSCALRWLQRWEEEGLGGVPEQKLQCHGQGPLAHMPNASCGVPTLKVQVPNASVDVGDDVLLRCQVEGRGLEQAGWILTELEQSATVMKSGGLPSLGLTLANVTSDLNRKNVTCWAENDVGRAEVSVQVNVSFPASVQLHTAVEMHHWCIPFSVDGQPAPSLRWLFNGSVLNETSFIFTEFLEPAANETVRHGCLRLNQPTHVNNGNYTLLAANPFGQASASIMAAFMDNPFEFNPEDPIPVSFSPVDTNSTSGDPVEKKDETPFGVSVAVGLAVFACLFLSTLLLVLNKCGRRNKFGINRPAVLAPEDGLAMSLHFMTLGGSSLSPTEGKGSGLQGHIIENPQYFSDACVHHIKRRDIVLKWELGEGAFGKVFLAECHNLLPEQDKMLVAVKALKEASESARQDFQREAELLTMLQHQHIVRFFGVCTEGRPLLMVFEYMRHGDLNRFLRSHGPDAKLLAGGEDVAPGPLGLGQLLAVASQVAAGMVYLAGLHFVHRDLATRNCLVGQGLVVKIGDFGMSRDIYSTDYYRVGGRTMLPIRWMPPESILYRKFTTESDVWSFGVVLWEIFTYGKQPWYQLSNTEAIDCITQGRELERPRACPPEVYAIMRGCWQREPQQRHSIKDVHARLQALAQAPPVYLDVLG

[4] = test system: MKN-45; test: Growth inhibition of c-met-amplified human MKN45 cells after 72 hrs by MTS assay; format: functional; conditions: MKN-45, 72 h
[5] = biological target: Macrophage-stimulating protein receptor (Homo sapiens, UniProt Q04912); test: Inhibition of RON
Sequence of Macrophage-stimulating protein receptor (Q04912 25-304 limits assumed): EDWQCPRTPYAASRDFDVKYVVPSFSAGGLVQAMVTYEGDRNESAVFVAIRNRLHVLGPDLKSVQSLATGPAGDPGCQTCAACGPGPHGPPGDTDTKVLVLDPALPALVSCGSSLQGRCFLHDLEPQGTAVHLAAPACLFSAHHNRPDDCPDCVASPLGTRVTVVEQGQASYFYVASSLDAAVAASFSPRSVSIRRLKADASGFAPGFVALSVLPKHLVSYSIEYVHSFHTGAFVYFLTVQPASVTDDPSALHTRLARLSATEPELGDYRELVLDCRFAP
Sequence of Macrophage-stimulating protein receptor (Q04912 310-1400 limits assumed): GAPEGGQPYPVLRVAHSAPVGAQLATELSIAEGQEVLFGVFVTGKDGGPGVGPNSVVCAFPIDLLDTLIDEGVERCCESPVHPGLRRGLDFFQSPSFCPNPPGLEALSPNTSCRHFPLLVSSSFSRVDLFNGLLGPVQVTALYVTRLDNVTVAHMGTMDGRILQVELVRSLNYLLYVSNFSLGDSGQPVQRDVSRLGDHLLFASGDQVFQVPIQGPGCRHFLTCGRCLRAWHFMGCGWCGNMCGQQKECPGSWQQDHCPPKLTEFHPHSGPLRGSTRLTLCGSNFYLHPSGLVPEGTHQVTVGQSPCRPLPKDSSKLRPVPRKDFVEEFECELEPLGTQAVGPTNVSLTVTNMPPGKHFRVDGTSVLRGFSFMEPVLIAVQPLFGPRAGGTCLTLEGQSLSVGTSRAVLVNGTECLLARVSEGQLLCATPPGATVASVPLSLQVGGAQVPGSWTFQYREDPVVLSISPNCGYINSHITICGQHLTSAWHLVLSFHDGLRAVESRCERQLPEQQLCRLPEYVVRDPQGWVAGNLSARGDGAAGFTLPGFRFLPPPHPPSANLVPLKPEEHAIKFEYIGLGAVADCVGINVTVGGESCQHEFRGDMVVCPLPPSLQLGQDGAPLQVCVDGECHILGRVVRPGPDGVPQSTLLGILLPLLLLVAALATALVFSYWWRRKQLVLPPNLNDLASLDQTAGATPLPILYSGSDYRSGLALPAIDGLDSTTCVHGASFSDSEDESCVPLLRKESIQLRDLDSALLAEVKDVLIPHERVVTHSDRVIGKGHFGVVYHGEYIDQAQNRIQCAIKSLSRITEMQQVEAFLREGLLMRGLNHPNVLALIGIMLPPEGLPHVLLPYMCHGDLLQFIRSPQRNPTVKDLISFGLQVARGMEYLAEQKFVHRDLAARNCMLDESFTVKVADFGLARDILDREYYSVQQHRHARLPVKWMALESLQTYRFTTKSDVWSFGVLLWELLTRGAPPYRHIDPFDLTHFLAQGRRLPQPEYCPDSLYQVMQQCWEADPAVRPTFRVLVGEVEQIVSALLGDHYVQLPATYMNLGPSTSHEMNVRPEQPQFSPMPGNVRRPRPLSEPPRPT

[6] = test system: SNU-5; test: Growth inhibition of c-met-amplified human SNU5 cells after 72 hrs by MTS assay; format: functional; conditions: SNU-5, 72 h
[7] = biological target: T1, Aurora kinase A (Homo sapiens, UniProt O14965); test: Inhibition of AurA
T1 sequence (O14965 whole entry): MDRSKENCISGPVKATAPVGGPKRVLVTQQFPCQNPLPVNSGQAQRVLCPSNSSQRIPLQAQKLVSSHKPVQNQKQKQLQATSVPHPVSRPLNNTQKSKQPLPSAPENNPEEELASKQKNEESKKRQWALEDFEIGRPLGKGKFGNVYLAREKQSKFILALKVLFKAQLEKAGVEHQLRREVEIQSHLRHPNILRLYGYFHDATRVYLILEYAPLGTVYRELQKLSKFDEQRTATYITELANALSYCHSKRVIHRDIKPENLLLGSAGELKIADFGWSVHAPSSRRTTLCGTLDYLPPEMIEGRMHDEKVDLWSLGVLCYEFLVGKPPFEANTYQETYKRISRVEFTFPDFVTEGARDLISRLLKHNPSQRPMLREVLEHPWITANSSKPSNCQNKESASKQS

[8] = Growth inhibition of c-met-amplified human Hs 746T cells after 72 hrs by MTS assay; format: functional; conditions: Hs746T
[9] = biological target: T2, Receptor-type tyrosine-protein kinase FLT3 (Homo sapiens, UniProt P36888); test: Inhibition of FLT3
T2 sequence (P36888 whole entry): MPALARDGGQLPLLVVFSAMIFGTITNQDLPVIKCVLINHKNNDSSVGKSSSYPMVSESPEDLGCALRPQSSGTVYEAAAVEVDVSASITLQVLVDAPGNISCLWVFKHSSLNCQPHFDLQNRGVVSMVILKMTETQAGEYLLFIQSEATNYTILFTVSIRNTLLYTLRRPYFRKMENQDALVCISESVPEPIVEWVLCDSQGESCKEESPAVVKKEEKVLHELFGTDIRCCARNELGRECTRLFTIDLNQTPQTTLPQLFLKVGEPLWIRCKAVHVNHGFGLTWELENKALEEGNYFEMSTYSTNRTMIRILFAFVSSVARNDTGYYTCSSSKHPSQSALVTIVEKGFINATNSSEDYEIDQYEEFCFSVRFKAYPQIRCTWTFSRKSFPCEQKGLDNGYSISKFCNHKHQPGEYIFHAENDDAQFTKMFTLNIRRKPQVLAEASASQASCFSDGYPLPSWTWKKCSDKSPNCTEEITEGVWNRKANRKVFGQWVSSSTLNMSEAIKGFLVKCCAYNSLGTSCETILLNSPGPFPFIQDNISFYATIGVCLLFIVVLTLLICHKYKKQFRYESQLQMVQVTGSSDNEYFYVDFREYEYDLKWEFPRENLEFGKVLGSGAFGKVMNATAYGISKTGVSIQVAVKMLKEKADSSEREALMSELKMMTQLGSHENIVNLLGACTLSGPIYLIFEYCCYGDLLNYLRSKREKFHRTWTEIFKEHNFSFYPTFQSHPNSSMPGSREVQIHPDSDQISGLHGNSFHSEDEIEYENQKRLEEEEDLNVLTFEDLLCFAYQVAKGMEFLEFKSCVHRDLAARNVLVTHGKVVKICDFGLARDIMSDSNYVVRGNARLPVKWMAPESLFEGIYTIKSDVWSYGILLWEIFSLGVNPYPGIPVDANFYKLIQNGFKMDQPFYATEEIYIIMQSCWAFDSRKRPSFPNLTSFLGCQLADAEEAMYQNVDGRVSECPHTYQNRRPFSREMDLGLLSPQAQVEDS

[10] = Volume of distribution at steady state in rat at 10 mg/kg, iv; format: ADME, organism-based; set-up: dose 10 mg/kg, route intravenous; conditions: in vivo, read-out: Vdss
Procedure, shortened: (§1)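 Rat pharmacokinetics: 10 mg/kg dose given, three rats per group.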

[11] = Oral bioavailability in rat at 10 mg/kg; format: ADME, organism-based; conditions: in vivo; procedure, shortened: as §1
[12] = Cmax in rat at 10 mg/kg, po; format: ADME, organism-based; set-up: dose 10 mg/kg, route oral; conditions: in vivo; procedure, shortened: as §1
[13] = Clearance in rat at 10 mg/kg, iv; format: ADME, organism-based; set-up: dose 10 mg/kg, route intravenous; conditions: in vivo; procedure, shortened: as §1
[14] = AUC in rat at 10 mg/kg, po; format: ADME, organism-based; set-up: dose 10 mg/kg, route oral; conditions: plasma; procedure, shortened: as §1
[15] = AUC in rat at 10 mg/kg, iv; format: ADME, organism-based; set-up: dose 10 mg/kg, route intravenous; conditions: plasma; procedure, shortened: as §1

Sequence of Hepatocyte growth factor receptor (P08581 whole entry): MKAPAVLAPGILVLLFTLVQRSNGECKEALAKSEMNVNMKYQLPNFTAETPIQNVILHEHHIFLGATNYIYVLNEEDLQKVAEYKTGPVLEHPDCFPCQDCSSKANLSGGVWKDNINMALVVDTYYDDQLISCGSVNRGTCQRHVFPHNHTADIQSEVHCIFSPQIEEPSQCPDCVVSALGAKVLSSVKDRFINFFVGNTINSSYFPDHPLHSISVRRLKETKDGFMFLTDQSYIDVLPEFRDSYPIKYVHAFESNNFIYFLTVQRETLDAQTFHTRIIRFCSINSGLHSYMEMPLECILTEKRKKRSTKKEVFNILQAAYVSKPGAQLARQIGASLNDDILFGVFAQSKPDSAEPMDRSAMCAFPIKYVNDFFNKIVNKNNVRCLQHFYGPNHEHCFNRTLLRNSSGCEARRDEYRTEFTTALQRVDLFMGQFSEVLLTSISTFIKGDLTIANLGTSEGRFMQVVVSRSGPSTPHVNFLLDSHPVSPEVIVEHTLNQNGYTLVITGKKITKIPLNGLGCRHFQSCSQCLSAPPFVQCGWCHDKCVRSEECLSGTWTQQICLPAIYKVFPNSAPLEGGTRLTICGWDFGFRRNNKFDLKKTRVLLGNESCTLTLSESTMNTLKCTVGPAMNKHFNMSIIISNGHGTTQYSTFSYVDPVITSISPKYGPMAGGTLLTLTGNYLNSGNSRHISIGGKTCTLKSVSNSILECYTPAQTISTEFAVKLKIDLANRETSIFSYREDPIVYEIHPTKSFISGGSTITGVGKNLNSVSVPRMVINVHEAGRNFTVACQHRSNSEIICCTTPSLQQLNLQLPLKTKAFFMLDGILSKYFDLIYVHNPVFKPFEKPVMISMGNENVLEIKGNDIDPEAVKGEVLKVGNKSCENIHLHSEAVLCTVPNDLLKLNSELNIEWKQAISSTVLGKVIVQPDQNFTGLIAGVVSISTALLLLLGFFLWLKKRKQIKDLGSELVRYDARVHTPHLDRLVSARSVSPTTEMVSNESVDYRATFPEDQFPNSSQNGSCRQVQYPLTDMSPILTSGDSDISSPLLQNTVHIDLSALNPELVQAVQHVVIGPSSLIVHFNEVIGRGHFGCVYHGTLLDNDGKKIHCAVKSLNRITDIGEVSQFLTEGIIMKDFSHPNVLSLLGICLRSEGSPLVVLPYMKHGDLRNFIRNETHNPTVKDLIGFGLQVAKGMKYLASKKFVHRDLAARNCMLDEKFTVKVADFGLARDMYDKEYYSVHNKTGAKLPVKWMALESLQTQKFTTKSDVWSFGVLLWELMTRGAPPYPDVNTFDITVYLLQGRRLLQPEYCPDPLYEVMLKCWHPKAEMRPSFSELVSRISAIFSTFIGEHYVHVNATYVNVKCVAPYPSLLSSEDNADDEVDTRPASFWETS

Compound | IC50 [1] [µM] | GI50 [2] [µM] | GI50 [4] [µM] | GI50 [6] [µM] | GI50 [8] [µM] | also measured
O=c1[nH]ccc2c(Cc3nnc4ccc(-c5cn[nH]c5)nn34)cccc12 | 0.005 | – | – | – | – | –
Cn1cc(-c2ccc3nnc(Cc4cccc5c(=O)[nH]ccc45)n3n2)cn1 | 0.002 | > 10 | 0.13 | 0.69 | 0.064 | IC50 [3]: > 10 µM; IC50 [5]: > 10 µM; IC50 [7]: > 10 µM; IC50 [9]: > 10 µM
O=c1[nH]ccc2c(Cc3nnc4ccc(-c5ccccc5)nn34)cccc12 | 0.003 | > 10 | 0.038 | 0.059 | 0.071 | Vd [10]: 6.4 L/kg; bioavailability [11]: 35%; Cmax [12]: 300 ng/mL; IC50 [3]: > 10 µM; clearance [13]: 13.3 mL/min/kg; IC50 [5]: > 10 µM; IC50 [7]: > 10 µM; IC50 [9]: > 10 µM; AUC [14]: 3900 ng·h/mL; AUC [15]: 11200 ng·h/mL
O=c1[nH]ccc2c(Cc3nnc4ccc(-c5cnn(CCO)c5)nn34)cccc12 | 0.002 | – | – | – | – | –
O=c1[nH]ccc2c(Cc3nnc4ccc(-c5cnn(C6CCNCC6)c5)nn34)cccc12 | 0.027 | – | – | – | – | –
O=c1[nH]ccc2c(Cc3nnc4ccc(N5CCCC5)nn34)cccc12 | 0.027 | – | – | – | – | –
O=c1[nH]ccc2c(Cc3nnc4ccc(N5CCCCC5)nn34)cccc12 | 0.029 | – | – | – | – | –
O=c1[nH]ccc2c(Cc3nnc4ccc(-c5ccsc5)nn34)cccc12 | 0.004 | > 10 | 0.032 | 0.056 | 0.17 | –
O=c1[nH]ccc2c(Cc3nnc4ccc(-c5cccnc5)nn34)cccc12 | 0.005 | > 10 | 0.42 | 0.45 | 0.4 | –
O=c1[nH]ccc2c(Cc3nnc4ccc(-c5csc6ccccc56)nn34)cccc12 | 0.014 | – | – | – | – | –
Cc1ccccc1-c1ccc2nnc(Cc3cccc4c(=O)[nH]ccc34)n2n1 | 0.072 | – | – | – | – | –
O=c1[nH]ccc2c(Cc3nnc4ccc(-c5ccccc5Cl)nn34)cccc12 | 0.004 | – | – | – | – | –
O=c1[nH]ccc2c(Cc3nnc4ccc(-c5cccc(Cl)c5)nn34)cccc12 | 0.007 | > 10 | 0.011 | 0.019 | 0.053 | –
O=c1[nH]ccc2c(Cc3nnc4ccc(-c5cccc(F)c5)nn34)cccc12 | 0.003 | > 10 | 0.042 | 0.052 | 0.13 | –
O=c1[nH]ccc2c(Cc3nnc4ccc(-c5cccc([N+](=O)[O-])c5)nn34)cccc12 | 0.004 | – | – | – | – | –
N#Cc1cccc(-c2ccc3nnc(Cc4cccc5c(=O)[nH]ccc45)n3n2)c1 | 0.003 | > 10 | 0.036 | 0.12 | 0.059 | –
O=c1[nH]ccc2c(Cc3nnc4ccc(-c5cccc(O)c5)nn34)cccc12 | 0.003 | > 10 | 0.47 | 1.1 | 0.6 | –
COc1cccc(-c2ccc3nnc(Cc4cccc5c(=O)[nH]ccc45)n3n2)c1 | 0.005 | > 10 | 0.095 | 0.13 | 0.1 | –
Cn1ccc2c(Cc3nnc4ccc(-c5cccc(F)c5)nn34)cccc2c1=O | 0.073 | – | – | – | – | –
CCn1ccc2c(Cc3nnc4ccc(-c5cccc(F)c5)nn34)cccc2c1=O | 0.072 | – | – | – | – | –
